In ChEMBL document CHEMBL4689842, “EUbOPEN Chemogenomics Library wave 1” (2021):
“And” between values parts separate entries of the source, which are not always exact repeats. Identical values can stand only once.

Test system: U2OS
Experiment: Multiplex assay against U2OS
Assay type: toxicity, cell-based
Settings: human
Outline: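 Cells stained live at seeding with Hoechst33342, BioTracker Green Microtubule Cytoskeleton Dye, MitoTracker Red and Annexin V Alexa Fluor 680 were imaged on a CQ1 microscope at 37°C and 5% CO2 after compound addition. Their classification by CellPathfinder machine-learning gating ran from Hoechst high-intensity objects versus normal cells, to healthy, pyknosed or fragmented nuclei among normal cells, to mitotic or apoptotic among pyknosed cells. Tubulin, mitochondrial-mass and membrane-permeability phenotypes are per cents of healthy-nucleus cells.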

[1] = 12 h, 1 µM, compound concentration 1 uM, replicate 1
[2] = 12 h, 1 µM, compound concentration 1 uM, replicate 2
[3] = 12 h, 10 µM, compound concentration 10 uM, replicate 1
[4] = 12 h, 10 µM, compound concentration 10 uM, replicate 2
[5] = 24 h, 1 µM, compound concentration 1 uM, replicate 1
[6] = 24 h, 1 µM, compound concentration 1 uM, replicate 2
[7] = 24 h, 10 µM, compound concentration 10 uM, replicate 1
[8] = 24 h, 10 µM, compound concentration 10 uM, replicate 2
[9] = 48 h, 1 µM, compound concentration 1 uM, replicate 1
[10] = 48 h, 1 µM, compound concentration 1 uM, replicate 2
[11] = 48 h, 10 µM, compound concentration 10 uM, replicate 1
[12] = 48 h, 10 µM, compound concentration 10 uM, replicate 2

SMILES: Cc1c(-c2ccc(O)cc2)n(Cc2ccc(OCCN3CCCCCC3)cc2)c2ccc(O)cc12 [BAZEDOXIFENE]
- Population Apoptotic (%) [1]: 58%
- Population Fragmented Nuclei (%) [1]: 22%
- Population Healthy Nuclei (%) [1]: 67%
- Population Hoechst High Intensity Objects (%) [1]: 15%
- Population Membrane Permeable-Phenotype (%) [1]: 3%
- Population Mitochondria Different-Phenotype (%) [1]: 13%
- Population Mitotic Cells (%) [1]: 41%
- Population Normal (%) [1]: 84%
- Population Pyknosed Nuclei (%) [1]: 9%
- Population Tubulin-Different-Phenotype (%) [1]: 20%
- Total Cell Count [1]: 144
- Population Apoptotic (%) [2]: 0%
- Population Fragmented Nuclei (%) [2]: 13%
- Population Healthy Nuclei (%) [2]: 81%
- Population Hoechst High Intensity Objects (%) [2]: 10%
- Population Membrane Permeable-Phenotype (%) [2]: 5%
- Population Mitochondria Different-Phenotype (%) [2]: 20%
- Population Mitotic Cells (%) [2]: 100%
- Population Normal (%) [2]: 89%
- Population Pyknosed Nuclei (%) [2]: 4%
- Population Tubulin-Different-Phenotype (%) [2]: 17%
- Total Cell Count [2]: 48
- Population Apoptotic (%) [3]: 41%
- Population Fragmented Nuclei (%) [3]: 24%
- Population Healthy Nuclei (%) [3]: 43%
- Population Hoechst High Intensity Objects (%) [3]: 4%
- Population Membrane Permeable-Phenotype (%) [3]: 23%
- Population Mitochondria Different-Phenotype (%) [3]: 97%
- Population Mitotic Cells (%) [3]: 58%
- Population Normal (%) [3]: 95%
- Population Pyknosed Nuclei (%) [3]: 32%
- Population Tubulin-Different-Phenotype (%) [3]: 98%
- Total Cell Count [3]: 190
- Population Apoptotic (%) [4]: 60%
- Population Fragmented Nuclei (%) [4]: 7%
- Population Healthy Nuclei (%) [4]: 56%
- Population Hoechst High Intensity Objects (%) [4]: 2%
- Population Membrane Permeable-Phenotype (%) [4]: 26%
- Population Mitochondria Different-Phenotype (%) [4]: 100%
- Population Mitotic Cells (%) [4]: 40%
- Population Normal (%) [4]: 97%
- Population Pyknosed Nuclei (%) [4]: 36%
- Population Tubulin-Different-Phenotype (%) [4]: 100%
- Total Cell Count [4]: 42
- Population Apoptotic (%) [5]: 24%
- Population Fragmented Nuclei (%) [5]: 15%
- Population Healthy Nuclei (%) [5]: 66%
- Population Hoechst High Intensity Objects (%) [5]: 11%
- Population Membrane Permeable-Phenotype (%) [5]: 3%
- Population Mitochondria Different-Phenotype (%) [5]: 9%
- Population Mitotic Cells (%) [5]: 76%
- Population Normal (%) [5]: 88%
- Population Pyknosed Nuclei (%) [5]: 17%
- Population Tubulin-Different-Phenotype (%) [5]: 11%
- Total Cell Count [5]: 157
- Population Apoptotic (%) [6]: 11%
- Population Fragmented Nuclei (%) [6]: 8%
- Population Healthy Nuclei (%) [6]: 75%
- Population Hoechst High Intensity Objects (%) [6]: 3%
- Population Membrane Permeable-Phenotype (%) [6]: 2%
- Population Mitochondria Different-Phenotype (%) [6]: 6%
- Population Mitotic Cells (%) [6]: 88%
- Population Normal (%) [6]: 96%
- Population Pyknosed Nuclei (%) [6]: 15%
- Population Tubulin-Different-Phenotype (%) [6]: 15%
- Total Cell Count [6]: 60
- Population Apoptotic (%) [7]: 73%
- Population Fragmented Nuclei (%) [7]: 32%
- Population Healthy Nuclei (%) [7]: 26%
- Population Hoechst High Intensity Objects (%) [7]: 4%
- Population Membrane Permeable-Phenotype (%) [7]: 50%
- Population Mitochondria Different-Phenotype (%) [7]: 100%
- Population Mitotic Cells (%) [7]: 26%
- Population Normal (%) [7]: 95%
- Population Pyknosed Nuclei (%) [7]: 40%
- Population Tubulin-Different-Phenotype (%) [7]: 98%
- Total Cell Count [7]: 213
- Population Apoptotic (%) [8]: 68%
- Population Fragmented Nuclei (%) [8]: 22%
- Population Healthy Nuclei (%) [8]: 30%
- Population Hoechst High Intensity Objects (%) [8]: 20%
- Population Membrane Permeable-Phenotype (%) [8]: 75%
- Population Mitotic Cells (%) [8]: 31%
- Population Normal (%) [8]: 80%
- Population Pyknosed Nuclei (%) [8]: 47%
- Population Tubulin-Different-Phenotype (%) [8]: 100%
- Total Cell Count [8]: 50
- Population Apoptotic (%) [9]: 53%
- Population Fragmented Nuclei (%) [9]: 11%
- Population Healthy Nuclei (%) [9]: 80%
- Population Hoechst High Intensity Objects (%) [9]: 7%
- Population Membrane Permeable-Phenotype (%) [9]: 2%
- Population Mitochondria Different-Phenotype (%) [9]: 13%
- Population Mitotic Cells (%) [9]: 46%
- Population Normal (%) [9]: 92%
- Population Pyknosed Nuclei (%) [9]: 8%
- Population Tubulin-Different-Phenotype (%) [9]: 8%
- Total Cell Count [9]: 197
- Population Apoptotic (%) [10]: 36%
- Population Fragmented Nuclei (%) [10]: 14%
- Population Healthy Nuclei (%) [10]: 75%
- Population Hoechst High Intensity Objects (%) [10]: 3%
- Population Membrane Permeable-Phenotype (%) [10]: 8%
- Population Mitochondria Different-Phenotype (%) [10]: 16%
- Population Mitotic Cells (%) [10]: 63%
- Population Normal (%) [10]: 96%
- Population Pyknosed Nuclei (%) [10]: 11%
- Population Tubulin-Different-Phenotype (%) [10]: 22%
- Total Cell Count [10]: 104
- Population Apoptotic (%) [11]: 95%
- Population Fragmented Nuclei (%) [11]: 39%
- Population Healthy Nuclei (%) [11]: 5%
- Population Hoechst High Intensity Objects (%) [11]: 9%
- Population Membrane Permeable-Phenotype (%) [11]: 77%
- Population Mitotic Cells (%) [11]: 4%
- Population Normal (%) [11]: 90%
- Population Pyknosed Nuclei (%) [11]: 55%
- Population Tubulin-Different-Phenotype (%) [11]: 88%
- Total Cell Count [11]: 177
- Population Apoptotic (%) [12]: 100%
- Population Fragmented Nuclei (%) [12]: 13%
- Population Healthy Nuclei (%) [12]: 48%
- Population Hoechst High Intensity Objects (%) [12]: 32%
- Population Membrane Permeable-Phenotype (%) [12]: 92%
- Population Mitochondria Different-Phenotype (%) [12]: 100%
- Population Mitotic Cells (%) [12]: 0%
- Population Normal (%) [12]: 67%
- Population Pyknosed Nuclei (%) [12]: 37%
- Population Tubulin-Different-Phenotype (%) [12]: 100%
- Total Cell Count [12]: 43

SMILES: CNCc1ccc(-c2cc(-c3nc(-c4ccc(S(=O)(=O)C(C)C)cc4)cnc3N)on2)cc1 [BERZOSERTIB]
- Population Apoptotic (%) [1]: 16% and 46%
- Population Healthy Nuclei (%) [1]: 6% and 0%
- Population Hoechst High Intensity Objects (%) [1]: 31% and 81%
- Population Membrane Permeable-Phenotype (%) [1]: 46% and 20%
- Population Mitochondria Different-Phenotype (%) [1]: 40% and 20%
- Population Mitotic Cells (%) [1]: 83% and 53%
- Population Tubulin-Different-Phenotype (%) [1]: 40% and 80%
- Total Cell Count [1]: 185 and 523
- Population Apoptotic (%) [2]: 10%
- Population Fragmented Nuclei (%) [2]: 41% and 95%
- Population Healthy Nuclei (%) [2]: 10% and 1%
- Population Hoechst High Intensity Objects (%) [2]: 52% and 83%
- Population Membrane Permeable-Phenotype (%) [2]: 42% and 55%
- Population Mitotic Cells (%) [2]: 89%
- Population Normal (%) [2]: 47% and 16%
- Population Pyknosed Nuclei (%) [2]: 48%
- Population Apoptotic (%) [3]: 17% and 38%
- Population Healthy Nuclei (%) [3]: 4% and 0%
- Population Hoechst High Intensity Objects (%) [3]: 49% and 82%
- Population Membrane Permeable-Phenotype (%) [3]: 58% and 75%
- Population Mitochondria Different-Phenotype (%) [3]: 25% and 0%
- Population Mitotic Cells (%) [3]: 82% and 61%
- Population Normal (%) [3]: 50% and 17%
- Population Tubulin-Different-Phenotype (%) [3]: 41% and 50%
- Population Apoptotic (%) [4]: 11%
- Population Fragmented Nuclei (%) [4]: 39% and 97%
- Population Healthy Nuclei (%) [4]: 9% and 1%
- Population Hoechst High Intensity Objects (%) [4]: 45%
- Population Membrane Permeable-Phenotype (%) [4]: 31% and 62%
- Population Mitochondria Different-Phenotype (%) [4]: 5% and 12%
- Population Mitotic Cells (%) [4]: 88%
- Population Normal (%) [4]: 54%
- Population Apoptotic (%) [5]: 50%
- Population Healthy Nuclei (%) [5]: 0% and 11%
- Population Hoechst High Intensity Objects (%) [5]: 81% and 50%
- Population Membrane Permeable-Phenotype (%) [5]: 50% and 61%
- Population Mitotic Cells (%) [5]: 50%
- Population Normal (%) [5]: 18% and 49%
- Population Tubulin-Different-Phenotype (%) [5]: 50% and 61%
- Total Cell Count [5]: 432 and 192
- Population Apoptotic (%) [6]: 28%
- Population Fragmented Nuclei (%) [6]: 37% and 97%
- Population Hoechst High Intensity Objects (%) [6]: 56% and 82%
- Population Membrane Permeable-Phenotype (%) [6]: 38% and 44%
- Population Mitochondria Different-Phenotype (%) [6]: 33% and 11%
- Population Mitotic Cells (%) [6]: 71%
- Population Normal (%) [6]: 43% and 17%
- Population Pyknosed Nuclei (%) [6]: 41%
- Population Tubulin-Different-Phenotype (%) [6]: 47% and 55%
- Total Cell Count [6]: 92 and 244
- Population Apoptotic (%) [7]: 33% and 22%
- Population Fragmented Nuclei (%) [7]: 19%
- Population Healthy Nuclei (%) [7]: 10%
- Population Hoechst High Intensity Objects (%) [7]: 59%
- Population Membrane Permeable-Phenotype (%) [7]: 61%
- Population Mitotic Cells (%) [7]: 66% and 77%
- Population Normal (%) [7]: 40%
- Population Pyknosed Nuclei (%) [7]: 70%
- Population Tubulin-Different-Phenotype (%) [7]: 75%
- Population Apoptotic (%) [8]: 14% and 40%
- Population Fragmented Nuclei (%) [8]: 38% and 98%
- Population Healthy Nuclei (%) [8]: 15% and 0%
- Population Hoechst High Intensity Objects (%) [8]: 51% and 82%
- Population Mitochondria Different-Phenotype (%) [8]: 21% and 16%
- Population Mitotic Cells (%) [8]: 85% and 60%
- Population Normal (%) [8]: 48% and 17%
- Population Tubulin-Different-Phenotype (%) [8]: 36% and 66%
